Tests used:
[1] = system: MCF7; experiment: The compound was tested for antiproliferative activity against MCF-7 human breast cancer cells; In active; type: functional, cell-based
In short: (§1)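 MCF-7 human breast cancer cells, MTT assay. Growth inhibition expressed as % of control absorbance after 6 days incubation. IC50 read graphically as the concentration giving a 50% decrease in cell growth. Mean of three experiments; deviations within ±5%.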

[2] = system: MCF7; experiment: The compound was tested for antiproliferative activity against MCF-7 human breast cancer cells; type: functional, cell-based; in short: as §1

| Compound | IC50 [1] | IC50 [2] [µM] |
| --- | --- | --- |
| COc1ccc(O)c(C(=O)/C=C/c2ccccc2)c1 |  | 29.2 |
| COc1cc(O)c(C(=O)/C=C/c2ccccc2)c(O)c1 |  | > 60 |
| COc1ccc(C(=O)/C=C/c2ccccc2)c(O)c1 |  | 26.8 |
| COc1cccc(O)c1C(=O)/C=C/c1ccccc1 |  | 18.3 |
| O=C(/C=C/c1ccccc1)c1ccc(O)c(O)c1O |  | 22.2 |
| O=C(/C=C/c1ccccc1)c1ccc(O)cc1O [2',4'-DIHYDROXYCHALCONE] |  | 16.3 |
| O=C(/C=C/c1ccccc1)c1ccccc1O [2'-HYDROXYCHALCONE] |  | 28.4 |
| O=c1cc(-c2ccccc2)oc2c(O)c(O)ccc12 [7,8-DIHYDROXYFLAVONE] |  | 27.5 |
| COc1cc(O)c(C(=O)/C=C/c2ccccc2)c(OC)c1 [FLAVOKAWAIN B] |  | 20 |

Next, values leading:

| IC50 [1] | IC50 [2] [µM] | Compound |
| --- | --- | --- |
| Not Active |  | O=C1CC(c2ccccc2)Oc2c1ccc(O)c2O (stereo not drawn) |
|  | 35.7 | COc1cccc2c1C(=O)CC(c1ccccc1)O2 (stereo not drawn) |
|  | 35.7 | COc1ccc2c(c1)OC(c1ccccc1)CC2=O (stereo not drawn) |
|  | 36 | COc1cc(OC)c2c(c1)OC(c1ccccc1)CC2=O (stereo not drawn) [DIMETHYLPINOCEMBRIN] |

Source: ChEMBL document CHEMBL1133865, “Flavonoids: structural requirements for antiproliferative activity on breast cancer cells” (Bioorg Med Chem Lett, 2001)
